Data as given in publication PMC4083110 (Molecular & Cellular Proteomics : MCP, 2014).
Entries after “also recorded” stand apart in the source; their conditions may differ. Values belong to the substance of their own block, whether it stands above or below them.

Key:
[1] = system: PIK3R-derived SH2 domains; assay: FP saturation binding, domain family; set-up: species or system human; settings: for recruitment of PIK3R (PI3KR) SH2 domains: FP, result in words
How it was run: (§1)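 Multi-SH2 genes were used as tandem proteins that kept the linker residues. Automated high-throughput FP saturation binding was run against 178 synthetic phosphopeptides from RTK, GAB1 and androgen receptor tyrosine sites. Millipolarization readings were fitted to P_obs = Pmax·[Protein]/(K_D+[Protein]) by least squares regression to give K_D.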

Shp2/PTPN11 SH2 domain = molecular target: T1, Shp2/PTPN11 SH2 domain (Homo sapiens, UniProt Q06124); assay: FP saturation binding, construct not stated; settings: result in words
T1 sequence (Q06124 2-593): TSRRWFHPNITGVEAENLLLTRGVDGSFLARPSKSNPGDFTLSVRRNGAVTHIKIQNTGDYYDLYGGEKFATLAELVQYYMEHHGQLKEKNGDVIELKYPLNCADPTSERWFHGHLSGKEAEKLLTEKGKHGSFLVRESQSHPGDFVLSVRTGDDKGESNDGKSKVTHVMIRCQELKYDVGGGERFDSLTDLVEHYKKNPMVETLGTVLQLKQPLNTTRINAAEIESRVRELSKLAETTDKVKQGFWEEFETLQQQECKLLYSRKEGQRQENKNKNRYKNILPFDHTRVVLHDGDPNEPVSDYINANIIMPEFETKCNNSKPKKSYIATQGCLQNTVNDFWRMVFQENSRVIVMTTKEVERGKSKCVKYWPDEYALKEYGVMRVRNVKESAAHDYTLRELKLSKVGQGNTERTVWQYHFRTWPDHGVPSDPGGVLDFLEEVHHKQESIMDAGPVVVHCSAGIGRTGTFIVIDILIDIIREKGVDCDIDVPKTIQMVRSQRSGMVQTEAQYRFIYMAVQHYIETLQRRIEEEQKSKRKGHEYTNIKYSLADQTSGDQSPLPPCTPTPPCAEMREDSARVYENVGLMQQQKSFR
How it was run: as §1

[2] = system: c-Src family kinase SH2 domains; assay: FP saturation binding, domain family; set-up: species or system human; settings: result in words
How it was run: as §1

RASA1 SH2 domains = molecular target: T2, RASA1 SH2 domains (Homo sapiens, UniProt P20936); assay: FP saturation binding, construct not stated; settings: result in words
T2 sequence (P20936 181-441 limits assumed): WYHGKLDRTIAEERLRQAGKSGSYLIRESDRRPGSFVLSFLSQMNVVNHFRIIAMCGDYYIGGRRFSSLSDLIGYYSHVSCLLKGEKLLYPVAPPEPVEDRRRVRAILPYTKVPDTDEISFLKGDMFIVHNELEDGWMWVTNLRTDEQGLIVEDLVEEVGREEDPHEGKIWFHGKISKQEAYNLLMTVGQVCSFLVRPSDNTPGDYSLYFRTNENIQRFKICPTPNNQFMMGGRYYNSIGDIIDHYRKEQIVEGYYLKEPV
How it was run: as §1

PLCG2 SH2 domains = molecular target: T3, PLCG2 SH2 domains (Homo sapiens, UniProt P16885); assay: FP saturation binding, construct not stated; settings: result in words
T3 sequence (P16885 532-735 limits assumed): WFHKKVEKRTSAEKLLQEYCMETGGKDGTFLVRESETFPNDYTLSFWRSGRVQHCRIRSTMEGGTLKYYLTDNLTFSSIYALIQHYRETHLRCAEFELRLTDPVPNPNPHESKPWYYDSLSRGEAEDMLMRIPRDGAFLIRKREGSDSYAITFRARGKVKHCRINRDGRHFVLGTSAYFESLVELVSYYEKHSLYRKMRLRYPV
How it was run: as §1

PLCG1 SH2 domains = molecular target: T4, PLCG1 SH2 domains (Homo sapiens, UniProt P19174); assay: FP saturation binding, construct not stated; settings: result in words
T4 sequence (P19174 550-756 limits assumed): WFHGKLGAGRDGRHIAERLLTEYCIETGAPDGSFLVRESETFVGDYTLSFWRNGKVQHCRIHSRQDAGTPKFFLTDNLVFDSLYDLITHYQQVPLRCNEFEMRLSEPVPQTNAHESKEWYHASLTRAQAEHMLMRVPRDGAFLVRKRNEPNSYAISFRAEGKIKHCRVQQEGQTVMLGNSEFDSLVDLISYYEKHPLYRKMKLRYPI
How it was run: as §1

PIK3R1 SH2 domains = PIK3R1 SH2 domains (Homo sapiens, UniProt P27986); assay: FP saturation binding, construct not stated; settings: result in words
PIK3R1 SH2 domains, sequence (P27986 2-724): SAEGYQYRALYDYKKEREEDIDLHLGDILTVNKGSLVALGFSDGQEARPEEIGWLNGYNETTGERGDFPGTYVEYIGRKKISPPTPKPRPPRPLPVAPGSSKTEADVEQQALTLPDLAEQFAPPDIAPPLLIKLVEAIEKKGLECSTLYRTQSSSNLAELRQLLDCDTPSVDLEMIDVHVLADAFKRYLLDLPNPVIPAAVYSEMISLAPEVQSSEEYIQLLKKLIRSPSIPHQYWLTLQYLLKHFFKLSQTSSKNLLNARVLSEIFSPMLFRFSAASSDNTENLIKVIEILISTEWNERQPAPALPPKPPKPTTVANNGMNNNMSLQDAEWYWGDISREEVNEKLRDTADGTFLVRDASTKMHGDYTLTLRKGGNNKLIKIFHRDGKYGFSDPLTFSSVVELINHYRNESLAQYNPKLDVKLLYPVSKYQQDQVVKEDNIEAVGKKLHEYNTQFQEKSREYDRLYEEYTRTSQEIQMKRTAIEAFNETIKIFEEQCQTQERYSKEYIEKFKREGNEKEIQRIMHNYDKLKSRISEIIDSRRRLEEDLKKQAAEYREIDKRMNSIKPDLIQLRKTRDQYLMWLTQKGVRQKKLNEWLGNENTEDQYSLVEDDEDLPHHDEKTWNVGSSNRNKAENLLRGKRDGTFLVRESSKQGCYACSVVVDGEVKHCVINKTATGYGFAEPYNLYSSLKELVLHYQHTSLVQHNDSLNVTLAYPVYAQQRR
How it was run: as §1

PIK3R3 SH2 domains = assay: FP saturation binding, construct not stated; set-up: species or system human; settings: result in words
How it was run: as §1

CRK SH2 domain = CRK SH2 domain (Homo sapiens, UniProt P46108); assay: FP saturation binding; settings: result in words
CRK SH2 domain, sequence (P46108 13-118 limits assumed): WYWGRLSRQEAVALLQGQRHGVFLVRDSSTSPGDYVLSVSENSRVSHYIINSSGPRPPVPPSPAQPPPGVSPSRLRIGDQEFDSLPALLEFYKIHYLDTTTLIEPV
How it was run: as §1

SRC SH2 domain = SRC SH2 domain (Homo sapiens, UniProt P12931); assay: FP saturation binding; settings: result in words
How it was run: as §1

SHC1 SH2 domain = molecular target: T5, SHC1 SH2 domain (Homo sapiens, UniProt P29353); assay: FP saturation binding; settings: result in words
T5 sequence (P29353 488-579 limits assumed): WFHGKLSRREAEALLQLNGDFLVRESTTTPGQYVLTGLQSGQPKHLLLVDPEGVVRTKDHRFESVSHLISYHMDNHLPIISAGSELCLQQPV
How it was run: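 Tandem SH2 proteins were kept with their linkers. Synthetic phosphotyrosine peptides were run in automated high-throughput FP saturation binding. Millipolarization was fitted to Pobs = Pmax·[Protein]/(KD+[Protein]) by least squares to give KD per protein/peptide pair.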

CRKL SH2 domain = CRKL SH2 domain (Homo sapiens, UniProt P46109); assay: FP saturation binding; settings: result in words
CRKL SH2 domain, sequence (P46109 14-102 limits assumed): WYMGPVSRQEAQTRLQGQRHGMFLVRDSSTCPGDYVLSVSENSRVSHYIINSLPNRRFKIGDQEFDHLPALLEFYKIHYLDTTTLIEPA
How it was run: as §1

[3] = molecular target: PIK3R3 (C-terminal domain), PIK3R3.C (Homo sapiens, UniProt Q92569); assay: FP saturation binding; settings: result in words
How it was run: as §1

[4] = molecular target: PLCG1 (NC tandem domain), PLCG1.NC (Homo sapiens, UniProt P19174); assay: FP saturation binding; settings: result in words
How it was run: as §1

[5] = system: 93 SH2 domains and 2 phosphotyrosine binding (PTB) domains; assay: High throughput FP, whole domain panel; set-up: species or system human; settings: result in words
How it was run: as §1

- recruitment of PLCG2 SH2 domains (PLCG2 SH2 domains): recruitment sites
- recruitment of PIK3R (PI3KR) SH2 domains [1]: relatively high affinity
- recruitment of PLCG1 SH2 domains (PLCG1 SH2 domains): recruitment sites
Substance: PIDYXFPPQKTCd [AR Tyr(P)-553]

- recruitment of PLCG2 SH2 domains (PLCG2 SH2 domains): recruitment sites
- interaction with SRC SH2 domain (SRC SH2 domain): interacted
- recruitment of RASA1 SH2 domains (RASA1 SH2 domains): interacted
Substance: QSRDXYNFPLALd [AR Tyr(P)-362]
- recruitment of PIK3R (PI3KR) SH2 domains [1]: interacted; also recorded: relatively high affinity
- recruitment of PLCG1 SH2 domains (PLCG1 SH2 domains): interacted; also recorded: recruitment sites

- recruitment of CRK SH2 domain (CRK SH2 domain): no CRK SH2 domain interactions
- recruitment of CRKL SH2 domain (CRKL SH2 domain): CRKL SH2 domain interactions
- recruitment of PLCG1 SH2 domains (PLCG1 SH2 domains): confirmed
Substance: SQDCXDIPRAFPd [GAB1 Tyr(P)-406]

- midpoint dissociation constants ([1]; FP saturation binding, all PIK3R SH2 domains, in words): sub-micromolar
- recruitment of PIK3R (PI3KR) SH2 domains [1]: highest affinity
Substance: STNEXMDMKPGVd [c-Kit Tyr(P)-721]

- recruitment of CRK SH2 domain (CRK SH2 domain): recruited
- recruitment of c-Src family kinase SH2 domains [2]: recruited
Substance: VITEXCCYGDLLd [c-Kit Tyr(P)-672]

- recruitment of PLCG2 SH2 domains (PLCG2 SH2 domains): recruitment sites
- recruitment of PLCG1 SH2 domains (PLCG1 SH2 domains): recruitment sites
Substance: VKPIXFHTQ [AR Tyr(P)-915]

- recruitment of CRK SH2 domain (CRK SH2 domain): no CRK SH2 domain interactions
- recruitment of PLCG1 SH2 domains (PLCG1 SH2 domains): confirmed
- recruitment of RASA1 SH2 domains (RASA1 SH2 domains): confirmed
Substance: VSISXDIPPTPGd [GAB1 Tyr(P)-307]

More lines, now with the values behind:

Substance: LQPEXCPDPLYEd [c-Met Tyr(P)-1307]
- recruitment of PIK3R (PI3KR) SH2 domains [1]: moderate recruitment
- recruitment of Shp2/PTPN11 SH2 domain (Shp2/PTPN11 SH2 domain): recruit

Substance: NNYVXIDPTQLPd [c-Kit Tyr(P)-570]
- recruitment of c-Src family kinase SH2 domains [2]: recruited

Substance: PAEMXDIMKTCWd [c-Kit Tyr(P)-900]
- recruitment of c-Src family kinase SH2 domains [2]: recruited

Substance: PGNTXQIPRTFPd [GAB1 Tyr(P)-317]
- recruitment of RASA1 SH2 domains (RASA1 SH2 domains): confirmed

Substance: QEANXVPMTPGTd [GAB1 Tyr(P)-472]
- recruitment of PIK3R1 (PIK3R1 SH2 domains): confirmed
- recruitment of PIK3R3 (PIK3R3 SH2 domains): high affinity

Substance: QQMIXDSPPSRAd [GAB1 Tyr(P)-242]
- recruitment of CRK SH2 domain (CRK SH2 domain): no CRK SH2 domain interactions

Substance: SEENXVPMNPNLd [GAB1 Tyr(P)-627]
- recruitment of PIK3R1 (PIK3R1 SH2 domains): confirmed
- interaction with SHC1 SH2 domain (SHC1 SH2 domain): interactions were identified
- recruitment of PIK3R3 (PIK3R3 SH2 domains): high affinity

Substance: TDSSXCIPTAGMd [GAB1 Tyr(P)-373]
- recruitment of CRK SH2 domain (CRK SH2 domain): no CRK SH2 domain interactions
- interaction with SHC1 SH2 domain (SHC1 SH2 domain): interactions were identified
- recruitment of PLCG1 SH2 domains (PLCG1 SH2 domains): confirmed

Substance: YSGPXGDMRLETd [AR Tyr(P)-534]
- recruitment of PIK3R3 (C-terminal domain) [3]: did recruit
- recruitment of c-Src family kinase SH2 domains [2]: did not recruit
- recruitment of PLCG1 (NC tandem domain) [4]: did recruit
- recruitment across the SH2 domain panel [5]: interacted with few SH2 domains
